Test [1] is described as follows: inhibitors of TNFa-induced NFkB p65 translocation, primary screen, imaging, HUVEC, MLSMR starter and 10KST1 sets (AID 438;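 active means inhibition above 20% together with a positive visual image hit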;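 further: compound added about 3h40 before a 20 min TNFalpha stimulation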;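 on inhibition: signal is the nuclear over cytoplasmic p65 intensity ratio per well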). The settings on record: HUVEC TNFa-induced p65 nuclear translocation; cell count: measured here: nuclei count (cytotoxicity indicator), at 2.08 µM; inhibition: at 2 µM, stronger effect = higher value, 0% TNFa-plus-vehicle, 100% no-TNFa wells.
The nature of test [2]: inhibitors of E-selectin induction by TNFa, primary screen, imaging, HUVEC, immunofluorescence, MLSMR starter and 10KST1 sets (AID 487;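 active means visually confirmed hit in the image check and inhibition above 20%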;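 on inhibition: signal is fraction of cell area covered by stained E-selectin grains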;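 on nuclei count: 100% = median nuclei count of all wells on the same plate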). The settings on record: HUVEC TNFalpha-induced E-selectin immunofluorescence imaging, at 2 µM; inhibition: stronger effect = higher value; nuclei count: measured here: cell number, toxicity.
Test [3] in a line: DUSP6 inhibitors restoring Erk phosphorylation by chemical complementation, primary imaging in DUSP6-transfected HeLa (AID 609;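 active means compounds giving at least 50% inhibition in the cell-based MKP-3 phosphatase rescue imaging test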;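 on inhibition: phospho-Erk level distribution per well compared with pooled transfected vehicle control wells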). The settings on record: HeLa MKP-3 transfected, phospho-Erk imaging KS statistic, at 10 µM, cells stimulated with TPA for 15 min.
Test [4] deals with Dual specificity protein phosphatase 6 (Homo sapiens) (UniProt Q16828). Described as above. Particulars: HeLa MKP-3 transfected, phospho-Erk imaging KS statistic; at 10 µM; stronger effect = higher value; cells stimulated with TPA for 15 min.
Test [5] deals with Voltage-gated potassium channel subunit beta-2 (Rattus norvegicus) (UniProt P62483). The test can be described thus: KvBeta enzyme negative modulators, primary screen, biochemical, NADPH fluorescence (AID 622;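 active means fluorescence slope higher than the sample average by over 3 SD, cut at about -0.22 in these data, passing the limit was not always enough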;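 further: slope of raw intensity against log time taken from 70 to 1610 s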). The settings on record: recombinant KvBeta, 4-cyanobenzaldehyde reduction, at 10 µM, stronger effect = higher value.
The target is the same in test [6]. In words: KvBeta positive modulators, primary screen, biochemical, NADPH fluorescence (AID 623;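 active means NADPH fluorescence slope more negative than the mean of all samples by about 3 SD, 99.7% confidence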;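 further: fluorescence intensity change per second fitted from 20 to 320 s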). The settings on record: Recombinant KvBeta, NADPH fluorescence decrease slope, 10 min; at 10 µM; stronger effect = lower value.
Test [7] deals with Muscarinic acetylcholine receptor M4 (Homo sapiens) (UniProt P08173). In words: compounds altering M4/GIRK thallium flux, either direction, primary screen, M4 allosteric agonist project, cell-based, HEK293 M4/GIRK, BTC-AM (AID 625).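 Further: thallium influx through GIRK channels coupled to M4 in HEK293 cells with BTC-AM dye.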 Particulars: at 10 µM, actives lie on both sides. The gist of the method: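 Material: M4/GIRK1/GIRK2 stable HEK293 cell line. Medium: pH 7.3 thallium assay buffer. Dosing: single compound concentration, 10 µM final. Schedule: 1 h dye loading, 2 min kinetic read. Measured by: kinetic fluorescence with BTC-AM dye. Read-out: post-addition slope, 15–24 s, of baseline-normalized fluorescence. Benchmarks: carbachol and DMSO controls.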

Test [8] in a line: inhibitors of larval lipid processing in zebrafish, primary screen, whole organism, PED6 fluorescence, gall bladder and intestine (AID 686;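 active means a full or partial loss of lipid-probe fluorescence in the fish gall bladder, intestine or both, judged by eye; inactive means no fluorescence loss, or compound toxic to the fish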;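 further: larvae 5 to 7 days old with five fish per well; signal comes from phospholipase A2 cleavage of quenched PED6 carried via bile; overnight exposure to compound and PED6 before scoring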). The settings on record: Zebrafish larvae PED6 lipid processing, fluorescence scoring; screened at 20 µM (by protocol). The gist of the method:
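System: live zebrafish larvae aged 5-7 days, whole organism; measure: graded gall bladder and intestinal fluorescence inhibition per well; incubation: overnight exposure; reagent: ingested quenched lipid PED6 at 100 nM; signal: By-eye fluorescence microscopy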

The nature of test [9]: inhibitors of Chlamydomonas gravitaxis, primary screen, whole organism, Chlamydomonas reinhardtii, WT vs cilia-less mutant, absorbance, 96-well (AID 463189;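 active means inhibition at or above 50% relative to wild type and mutant plate controls; inactive means inhibition below 50%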;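 further: 0% = wild type cc124 cells in DMSO and 100% = ciliumless bld1 mutant cells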). Particulars: OD600 absorbance, 2 days, at 10 µM, stronger effect = higher value.
Where [10] appears, read: measured here: cell density z-score.
[11] abbreviates: measured here: nuclear c-Myc green intensity z-score.
The mark [12] stands for this setting: measured here: nuclear pErk red intensity z-score, stronger effect = higher value.

By inhibition is commonly meant the drop in the measured response relative to a control, in per cent.

Calls of active or inactive are those of the source.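 How the source made its calls, unless noted: active means fluorescence slope after compound addition differing from the mean of all tested samples at 99.7% confidence, mostly higher but some lower; inactive means the rest.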

Voltage-gated potassium channel subunit beta-2 (Rattus norvegicus), sequence (P62483 whole entry, looked up): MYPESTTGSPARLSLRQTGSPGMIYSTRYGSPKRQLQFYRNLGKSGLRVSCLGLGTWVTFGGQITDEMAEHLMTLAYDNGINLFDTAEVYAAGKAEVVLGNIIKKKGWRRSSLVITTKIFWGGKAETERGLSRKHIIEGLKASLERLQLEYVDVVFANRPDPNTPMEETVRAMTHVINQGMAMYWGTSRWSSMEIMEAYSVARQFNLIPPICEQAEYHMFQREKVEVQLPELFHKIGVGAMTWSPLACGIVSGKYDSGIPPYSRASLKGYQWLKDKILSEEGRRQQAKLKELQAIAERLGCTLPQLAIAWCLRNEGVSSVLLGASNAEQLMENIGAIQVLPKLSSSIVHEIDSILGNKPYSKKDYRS
Dual specificity protein phosphatase 6 (Homo sapiens), sequence (Q16828 whole entry, looked up): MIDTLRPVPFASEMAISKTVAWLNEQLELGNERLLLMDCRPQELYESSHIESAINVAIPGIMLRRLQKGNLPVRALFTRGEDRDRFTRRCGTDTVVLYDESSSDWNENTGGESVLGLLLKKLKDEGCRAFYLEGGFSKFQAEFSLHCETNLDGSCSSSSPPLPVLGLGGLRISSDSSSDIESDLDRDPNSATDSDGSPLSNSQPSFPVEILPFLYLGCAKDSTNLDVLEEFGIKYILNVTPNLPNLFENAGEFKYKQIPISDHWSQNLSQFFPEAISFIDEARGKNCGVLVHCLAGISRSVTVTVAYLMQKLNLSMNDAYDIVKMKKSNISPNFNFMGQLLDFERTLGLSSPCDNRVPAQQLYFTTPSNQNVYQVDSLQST
Muscarinic acetylcholine receptor M4 (Homo sapiens), sequence (P08173 whole entry, looked up): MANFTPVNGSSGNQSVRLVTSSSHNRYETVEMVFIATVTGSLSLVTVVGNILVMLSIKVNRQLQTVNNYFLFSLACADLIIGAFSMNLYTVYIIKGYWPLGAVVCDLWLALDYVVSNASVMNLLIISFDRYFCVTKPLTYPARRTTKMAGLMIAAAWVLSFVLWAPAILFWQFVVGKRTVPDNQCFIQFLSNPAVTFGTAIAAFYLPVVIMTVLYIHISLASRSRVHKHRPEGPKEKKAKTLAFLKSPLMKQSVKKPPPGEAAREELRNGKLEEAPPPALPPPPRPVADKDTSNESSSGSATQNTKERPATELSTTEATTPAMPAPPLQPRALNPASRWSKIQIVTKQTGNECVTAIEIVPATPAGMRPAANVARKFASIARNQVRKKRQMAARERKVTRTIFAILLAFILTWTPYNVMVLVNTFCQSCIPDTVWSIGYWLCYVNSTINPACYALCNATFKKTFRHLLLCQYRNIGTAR

On to `COC(=O)C1CCN(c2nc3ccccc3nc2C(C#N)C(=O)NCCc2ccccc2)CC1` (stereo unspecified), for which the cell count in test [1] was determined as 600. The inhibition in test [1] is -8.8% (inactive); in test [2], -60.5% (inactive); in test [4], 1.42% (inactive); in [9] it was -8.92% (inactive). The compound further displayed a nuclei count in test [2] of 199%. Besides, the z-score was 0.0104 in test [3] (setting [10]), -0.0979 in [3] (setting [11]) and -0.225 in test [3] (setting [12]). The fluorescence slope in test [5] was -0.356 (inactive); in test [7], 0.00365 (inactive). The NADPH fluorescence slope in [6] was -5.2e-05 (inactive). In [8], the compound was classed as inactive.
With `CCSc1nnc(NC(NC(=O)c2ccco2)(C(F)(F)F)C(F)(F)F)s1`, the cell count in test [1] came out at 608. Besides, the inhibition in [1] was -7.3% (inactive); in [2], -13.8% (inactive); in test [4], -7.67% (inactive); in [9] it was -9.53% (inactive). The compound also displayed a nuclei count in [2] of 91.9%. Moreover, the z-score was -1.05 in test [3] (setting [10]), -0.75 in [3] (setting [11]) and -0.312 in test [3] (setting [12]). Also, the fluorescence slope in test [5] was -0.483 (inactive); in test [7], 0.00455 (inactive). Moreover, the NADPH fluorescence slope in test [6] is -3.9e-05 (inactive). In addition, in test [8], the compound was called inactive.
Turning to `CCCSc1nc(O)c(C2OC(=O)c3c2ccc(OC)c3OC)c(=O)n1C` (stereo unspecified), the cell count in test [1] came out at 560. Moreover, the inhibition is -1.3% (inactive) in [1], 29.6% (inactive) in test [2], 7.93% (inactive) in test [4] and 12.4% (inactive) in [9]. For the same compound, the nuclei count in test [2] is 143%. Further, the z-score in [3] (setting [10]) is 0.566; in test [3] (setting [11]) it was -0.178; in test [3] (setting [12]) it was 0.157. The fluorescence slope in [5] is -0.415 (inactive); in [7], 0.00648 (inactive). In addition, the NADPH fluorescence slope in test [6] was -3.7e-05 (inactive). In addition, the result in [8] was inactive.
For the compound `CCNc1sc(C(=O)c2cccs2)c(N)c1C#N`, the cell count in [1] came out at 583. Besides, the inhibition in test [1] is 0.3% (inactive); in [2], -26.4% (inactive); in test [4], 10.9% (inactive); in test [9], 24.6% (inactive). In addition, the nuclei count in test [2] is 114%. Moreover, the z-score in test [3] (setting [10]) is 0.394; in test [3] (setting [11]) it was -0.752; in [3] (setting [12]), 0.076. Moreover, the fluorescence slope is -0.442 (inactive) in test [5] and 0.00473 (inactive) in [7]. For the same compound, the NADPH fluorescence slope in test [6] was -4.6e-05 (inactive). The result in test [8] was inactive.
On to `N#Cc1cccc(-n2c(-c3ccccc3)nnc2-c2ccccc2)c1C#N`, for which the cell count in test [1] was determined as 587. Further, the inhibition in test [1] was -2.7% (inactive); in [2], -7.1% (inactive); in test [4], -7.86% (inactive); in [9], 6.01% (inactive). This compound also registered a nuclei count in test [2] of 99.3%. Also, the z-score in test [3] (setting [10]) is -3.17; in [3] (setting [11]), 1.25; in test [3] (setting [12]), 1.22. The values for the fluorescence slope in [5] and in test [7] were -0.508 (inactive) and 0.00624 (inactive), respectively. The NADPH fluorescence slope in test [6] was -6.3e-05 (inactive). Also, the call in test [8] was inactive.
`Cc1ccc(N2CC(C(=O)Nc3ccc(N(C)C)cc3)CC2=O)cc1C` (stereo unspecified): the cell count in [1] came out at 477. Besides, the inhibition is -7.1% (inactive) in test [1], -76.8% (inactive) in [2], -1.98% (inactive) in [4] and -1.65% (inactive) in test [9]. The compound further gave a nuclei count in test [2] of 107%. Further, the z-score in [3] (setting [10]) is -1.37; in [3] (setting [11]), 0.307; in test [3] (setting [12]), 1.15. For the same compound, the figures for the fluorescence slope in test [5] and in test [7] were -0.411 (inactive) and 0.00461 (inactive), respectively. Moreover, the NADPH fluorescence slope in test [6] is -9.5e-07 (inactive). The compound was called inactive in test [8].
For the compound `Cn1c(N2CCN(c3ccccn3)CC2)nc2c1c(=O)n(Cc1ccccc1Cl)c(=O)n2C`, the cell count in test [1] was found to be 738. Further, the inhibition was 4.2% (inactive) in [1], -56.1% (inactive) in [2], 13.9% (inactive) in test [4] and 5.36% (inactive) in [9]. Also, the nuclei count in [2] was 177%. In addition, the z-score in [3] (setting [10]) was -0.827; in test [3] (setting [11]) it was -0.0696; in test [3] (setting [12]), 1.36. For the same compound, the fluorescence slope in [5] is -0.465 (inactive); in test [7] it was 0.00667 (inactive). The NADPH fluorescence slope in [6] is -0.000144 (inactive). Further, the outcome in [8] was inactive.

The record behind these values is PubChem BioAssay.
